Assays:
Format in all cases: functional
Malme-3M = experiment: Cytotoxicity against human MALME-3M cells assessed as cell growth at 100 nM after 48 hrs by sulforhodamine B assay; conditions: read-out: Activity
OVCAR-5 = experiment: Cytotoxicity against human OVCAR5 cells assessed as cell growth at 100 nM after 48 hrs by sulforhodamine B assay; conditions: OVCAR-5, 48 h, read-out: Activity
DU-145 [1] = experiment: Cytotoxicity against human DU145 cells assessed as cell growth at 0.001 uM after 48 hrs by sulforhodamine B assay; conditions: DU-145, 48 h, read-out: Activity
BT-549 = experiment: Cytotoxicity against human BT549 cells assessed as cell growth at 100 nM after 48 hrs by sulforhodamine B assay; conditions: BT-549, 48 h, read-out: Activity
Procedure, shortened: (§1)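 NCI-60 five-dose screen. Cells were grown in RPMI 1640 with 5% FBS and 2 mM L-glutamine, plated at 5000–40,000 cells/well and preincubated for 24 h. Time-zero plates were TCA-fixed. DMSO-solubilized drug was added at five concentrations (10-fold or ½-log serial dilutions) for 48 h at 37 °C, 5% CO2. Cells were TCA-fixed, stained with 0.4% SRB and read at 515 nm. Percent growth used time-zero, control and test absorbances.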

CCRF-CEM = experiment: Cytotoxicity against human CCRF-CEM cells assessed as cell growth at 1 uM after 48 hrs by sulforhodamine B assay; conditions: read-out: Activity; procedure, shortened: as §1
K562 = experiment: Cytotoxicity against human K562 cells assessed as cell growth at 1 uM after 48 hrs by sulforhodamine B assay; conditions: K562, 48 h, read-out: Activity
SNB-19 = experiment: Cytotoxicity against human SNB19 cells assessed as cell growth at 10 uM; conditions: read-out: Activity
Procedure, shortened: (§2)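 NCI-60 screen: cells grown in RPMI 1640 with 5% FBS and 2 mM L-glutamine, plated at 5000–40,000 cells/well according to doubling time, and preincubated 24 h at 37 °C, 5% CO2. The single 10 µM dose (DMSO stock) was added, then incubated 48 h. Cells were TCA-fixed and stained with 0.4% SRB, read at 515 nm, and growth % calculated against time-zero and control plates.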

U-251 = experiment: Cytotoxicity against human U251 cells assessed as cell growth at 10 uM; conditions: read-out: Activity; procedure, shortened: as §2
LOX IMVI = experiment: Cytotoxicity against human LOXIMVI cells assessed as cell growth at 10 uM; conditions: read-out: Activity; procedure, shortened: as §2
CAKI-1 = experiment: Cytotoxicity against human Caki1 cells assessed as cell growth at 10 uM; conditions: read-out: Activity
Procedure, shortened: (§3)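 Single-dose NCI-60 screen at 10 µM. Cells were grown in RPMI 1640 with 5% FBS and 2 mM L-glutamine, then treated for 48 h at 37 °C. Protein was measured by SRB staining with absorbance at 515 nm. Percentage growth was recorded, and inhibition percentage was calculated as 100 minus growth percentage.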

SN12C = experiment: Cytotoxicity against human SN12C cells assessed as cell growth at 10 uM; conditions: read-out: Activity; procedure, shortened: as §2
DU-145 [2] = experiment: Cytotoxicity against human DU145 cells assessed as cell growth at 10 uM; conditions: read-out: Activity; procedure, shortened: as §3
HCT-116 [3] = experiment: Cytotoxicity against human HCT116 cells assessed as cell growth at 1 uM after 48 hrs by sulforhodamine B assay; conditions: HCT-116, 48 h, read-out: Activity
SW-620 [4] = experiment: Cytotoxicity against human SW620 cells assessed as cell growth at 1 uM after 48 hrs by sulforhodamine B assay; conditions: SW-620, 48 h, read-out: Activity
[5] = Cytotoxicity against human RPMI8266 cells assessed as cell growth at 0.01 uM after 48 hrs by sulforhodamine B assay; conditions: read-out: Activity
HCT-15 = experiment: Cytotoxicity against human HCT15 cells assessed as cell growth at 0.01 uM after 48 hrs by sulforhodamine B assay; conditions: HCT-15, 48 h, read-out: Activity
KM12 = experiment: Cytotoxicity against human KM12 cells assessed as cell growth at 0.01 uM after 48 hrs by sulforhodamine B assay; conditions: KM12, 48 h, read-out: Activity
OVCAR-4 = experiment: Cytotoxicity against human OVCAR4 cells assessed as cell growth at 0.01 uM after 48 hrs by sulforhodamine B assay; conditions: OVCAR-4, 48 h, read-out: Activity
NCI/ADR-RES = experiment: Cytotoxicity against human NCI/ADR-RES cells assessed as cell growth at 0.01 uM after 48 hrs by sulforhodamine B assay; conditions: read-out: Activity
NCI-H522 = experiment: Cytotoxicity against human NCI-H522 cells assessed as cell growth at 0.001 uM after 48 hrs by sulforhodamine B assay; conditions: NCI-H522, 48 h, read-out: Activity
HCT-116 [6] = experiment: Cytotoxicity against human HCT116 cells assessed as cell growth at 0.001 uM after 48 hrs by sulforhodamine B assay; conditions: HCT-116, 48 h, read-out: Activity
SK-MEL-5 = experiment: Cytotoxicity against human SK-MEL-5 cells assessed as cell growth at 0.001 uM after 48 hrs by sulforhodamine B assay; conditions: SK-MEL-5, 48 h, read-out: Activity
EKVX = experiment: Growth inhibition of human EKVX cells after 48 hrs by sulforhodamine B assay; conditions: for CC50: read-out: LC50 (the source's name)
Procedure, shortened: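 NCI five-dose SRB assay in RPMI 1640 with 5% FBS and 2 mM L-glutamine. Cells were preincubated 24 h, then exposed 48 h at 37 °C to five concentrations (10-fold or half-log serial dilutions from DMSO stocks). TCA fixation, SRB staining, and absorbance at 515 nm followed. IC50 was taken where [(Ti−Tz)/(C−Tz)]×100 = 50, with Tz as time-zero cell density.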

T47D = experiment: Cytotoxicity against human T47D cells assessed as cell growth at 0.01 uM after 48 hrs by sulforhodamine B assay; conditions: read-out: Activity
A549 [7] = experiment: Cytotoxicity against human A549 cells assessed as cell growth at 100 nM after 48 hrs by sulforhodamine B assay; conditions: A549, 48 h, read-out: Activity; procedure, shortened: as §1
MDA-MB-231 = experiment: Growth inhibition of human MDA-MB-231 cells after 48 hrs by sulforhodamine B assay; conditions: MDA-MB-231, 48 h
Procedure, shortened: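 NCI 60-cell screen, five-dose mode. Cells grown in RPMI 1640 with 5% FBS and 2 mM L-glutamine and plated at 5000-40,000 cells/well according to doubling time. After 24 h preincubation, a Tz plate was TCA-fixed. Five concentrations (10-fold or 1/2 log dilutions) were applied for 48 h at 37 °C. SRB staining read at 515 nm. IC50 taken from [(Ti-Tz)/(C-Tz)]×100 = 50.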

A549 [8] = experiment: Cytotoxicity against human A549 cells assessed as cell growth at 10 uM; conditions: read-out: Activity; procedure, shortened: as §3
PC-3 = experiment: Cytotoxicity against human PC3 cells assessed as cell growth at 1 uM after 48 hrs by sulforhodamine B assay; conditions: PC-3, 48 h, read-out: Activity
HT-29 = experiment: Cytotoxicity against human HT-29 cells assessed as cell growth at 10 uM; conditions: read-out: Activity; procedure, shortened: as §3
SW-620 [9] = experiment: Cytotoxicity against human SW620 cells assessed as cell growth at 10 uM after 48 hrs by sulforhodamine B assay; conditions: SW-620, 48 h, read-out: Activity
MDA-MB-435 = experiment: Cytotoxicity against human MDA-MB-435 cells assessed as cell growth at 10 uM after 48 hrs by sulforhodamine B assay; conditions: MDA-MB-435, 48 h, read-out: Activity

Structure (SMILES)	growth at 0.1 µM (Malme-3M) [%]	growth at 0.1 µM (OVCAR-5) [%]	growth at 0.001 µM (DU-145 [1]) [%]	growth at 0.1 µM (BT-549) [%]	growth at 1 µM (CCRF-CEM) [%]	growth at 1 µM (K562) [%]	growth at 10 µM (SNB-19) [%]	growth at 10 µM (U-251) [%]	growth at 10 µM (LOX IMVI) [%]	growth at 10 µM (CAKI-1) [%]	growth at 10 µM (SN12C) [%]	growth at 10 µM (DU-145 [2]) [%]	growth at 1 µM (HCT-116 [3]) [%]	growth at 1 µM (SW-620 [4]) [%]	growth at 0.01 µM [5] [%]	growth at 0.01 µM (HCT-15) [%]	growth at 0.01 µM (KM12) [%]	growth at 0.01 µM (OVCAR-4) [%]	growth at 0.01 µM (NCI/ADR-RES) [%]	growth at 0.001 µM (NCI-H522) [%]	further results
COc1cc(C)cc(-c2nn(CC#N)cc2-c2ccc(-c3cccc(C(C)=O)c3)nc2)c1	66	68	110	85	13	5	27.8	11.8	25.4	17.8	40.2	39	1	4	93	100	96	97	91	85	growth at 0.001 µM (HCT-116 [6]): 101%; growth at 0.001 µM (SK-MEL-5): 95%; GI50 (EKVX): 3.98 µM; TGI (EKVX): 50.7 µM; CC50 (EKVX): > 100 µM; growth at 0.01 µM (T47D): 93%; growth at 0.1 µM (A549 [7]): 91%; GI50 (MDA-MB-231): 3.04 µM; LC50 (MDA-MB-231): > 100 µM; TGI (MDA-MB-231): > 100 µM; growth at 10 µM (A549 [8]): 38.8%; growth at 1 µM (PC-3): 20%; growth at 10 µM (HT-29): 3.66%; growth at 10 µM (SW-620 [9]): -11%; growth at 10 µM (MDA-MB-435): -22%
COc1cc(C)cc(-c2c(-c3ccnc(-c4ccc(C(C)=O)cc4)c3)cnn2CC#N)c1	97	89	109	82	12	4	73.7	84.7	58.8	70.4	66	103	-27	12	94	95	97	101	91	86	growth at 0.001 µM (HCT-116 [6]): 97%; growth at 0.001 µM (SK-MEL-5): 95%; GI50 (EKVX): 5.8 µM; TGI (EKVX): > 100 µM; CC50 (EKVX): > 100 µM; growth at 0.01 µM (T47D): 92%; growth at 0.1 µM (A549 [7]): 83%; GI50 (MDA-MB-231): 3.63 µM; LC50 (MDA-MB-231): > 100 µM; TGI (MDA-MB-231): > 100 µM; growth at 10 µM (A549 [8]): 91.4%; growth at 1 µM (PC-3): 24%; growth at 10 µM (HT-29): 15.2%; growth at 10 µM (SW-620 [9]): 14%; growth at 10 µM (MDA-MB-435): 16%
COc1cc(C)cc(-c2c(-c3ccnc(-c4ccc(N(C)C)cc4)c3)cnn2CC#N)c1	49	53	102	-18	6	-5	26.5	11.2	4.55	15.9	29.4	3.17	-33	11	78	12	20	77	80	96	growth at 0.001 µM (HCT-116 [6]): 102%; growth at 0.001 µM (SK-MEL-5): 95%; GI50 (EKVX): 0.29 µM; TGI (EKVX): > 100 µM; CC50 (EKVX): > 100 µM; growth at 0.01 µM (T47D): 36%; growth at 0.1 µM (A549 [7]): 10%; GI50 (MDA-MB-231): 0.256 µM; LC50 (MDA-MB-231): > 100 µM; growth at 10 µM (A549 [8]): 22.2%; growth at 1 µM (PC-3): 13%; growth at 10 µM (HT-29): -33.3%; growth at 10 µM (SW-620 [9]): 11%; growth at 10 µM (MDA-MB-435): -23%
Cc1cc(O)cc(-c2nn(CC#N)cc2-c2ccnc(-c3ccc(Oc4ccccc4)cc3)c2)c1	93	82	104	84	6	-13	72.8	47.5	16.6	58.8	60.2	76.7	-100	-52	100	96	94	112	96	83	growth at 0.001 µM (HCT-116 [6]): 95%; growth at 0.001 µM (SK-MEL-5): 93%; GI50 (EKVX): 2.16 µM; TGI (EKVX): 8.95 µM; CC50 (EKVX): > 100 µM; growth at 0.01 µM (T47D): 86%; growth at 0.1 µM (A549 [7]): 87%; GI50 (MDA-MB-231): 2.28 µM; LC50 (MDA-MB-231): 57.7 µM; TGI (MDA-MB-231): 7.33 µM; growth at 10 µM (A549 [8]): 42%; growth at 1 µM (PC-3): -12%; growth at 10 µM (HT-29): 0.27%; growth at 10 µM (SW-620 [9]): -100%; growth at 10 µM (MDA-MB-435): -59%

— ChEMBL document CHEMBL1165950, “Design and synthesis of new potent anticancer pyrazoles with high FLT3 kinase inhibitory selectivity” (Bioorg Med Chem, 2010)
